The values below come from ChEMBL document CHEMBL2021895 (Eur J Med Chem, 2012).

A short description of experiment [1]: Inhibition of sheep brain tubulin polymerization using DAPI by fluorescence assay. On the set-up: species or system Ovis aries. The essentials: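 Tubulin purified by two assembly–disassembly cycles, in 0.1 M MES, 0.5 mM MgCl2, 1 mM EGTA, 1 mM GTP, pH 6.6 (about 2-3 mg/mL). Assembly followed by DAPI fluorescence at 37°C.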
The test system of a further experiment is K562. Description: Cytotoxicity against human K562 cells after 72 hrs using resazurin dye by microtiter plate fluorimeter analysis. The class given is functional. Conditions: K562, 72 h.
Experiment [2] in a line: Cytotoxicity against human H1299 cells after 72 hrs using resazurin dye by microtiter plate fluorimeter analysis. The format is functional. The following applies: NCI-H1299, 72 h.
The test system of a further experiment is MDA-MB-231. In words: Cytotoxicity against human MDA-MB-231 cells after 72 hrs using resazurin dye by microtiter plate fluorimeter analysis. Conditions: MDA-MB-231, 72 h. The format is functional.
The subject of another experiment is HCT-116. In words: Cytotoxicity against human HCT116 cells after 72 hrs using resazurin dye by microtiter plate fluorimeter analysis. The class given is functional. The following applies: HCT-116, 72 h.

In experiment [1], `C=C(c1ccc(OC)c(O)c1)c1cc(OC)c(OC)c(OC)c1` showed an IC50 of 2200 nM. For the same compound, the GI50 in the experiment with K562 came out at 5 nM; in experiment [2] it was 3 nM; in the experiment with MDA-MB-231, 4 nM; in the experiment with HCT-116, 3 nM.
Turning to `COc1ccc(/C=C\c2cc(OC)c(OC)c(OC)c2)cc1O` [COMBRETASTATIN A4], the GI50 with K562 was determined as 4 nM; in experiment [2] it was 5 nM; in the experiment with MDA-MB-231 it was 3 nM; with HCT-116, 2 nM.
